Measurements as given in ChEMBL document CHEMBL1139027, “Design and synthesis of potent and subtype-selective PPARalpha agonists” (Bioorg Med Chem Lett, 2006).

Key:
[1] = biological target: T1, Peroxisome proliferator-activated receptor alpha (Homo sapiens, UniProt Q07869); assay: Transactivation by human PPAR alpha in COS1 cells; type: functional, cell-based, COS-1
T1 sequence (Q07869 whole entry): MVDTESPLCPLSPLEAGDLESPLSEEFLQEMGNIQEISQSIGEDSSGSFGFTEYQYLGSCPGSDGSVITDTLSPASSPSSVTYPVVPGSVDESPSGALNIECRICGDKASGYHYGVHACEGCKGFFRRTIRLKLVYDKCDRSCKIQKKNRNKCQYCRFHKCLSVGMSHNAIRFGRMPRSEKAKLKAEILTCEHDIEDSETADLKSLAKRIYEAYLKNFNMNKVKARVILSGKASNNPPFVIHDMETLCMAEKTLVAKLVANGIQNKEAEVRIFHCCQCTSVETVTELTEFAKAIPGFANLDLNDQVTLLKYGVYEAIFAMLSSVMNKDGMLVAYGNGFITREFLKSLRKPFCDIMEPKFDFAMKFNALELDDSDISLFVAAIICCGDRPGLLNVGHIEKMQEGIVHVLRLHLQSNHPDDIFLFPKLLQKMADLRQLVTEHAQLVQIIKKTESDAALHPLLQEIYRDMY

[2] = biological target: T2, Peroxisome proliferator-activated receptor delta (Homo sapiens, UniProt Q03181); assay: Binding affinity to human PPAR delta
T2 sequence (Q03181 whole entry): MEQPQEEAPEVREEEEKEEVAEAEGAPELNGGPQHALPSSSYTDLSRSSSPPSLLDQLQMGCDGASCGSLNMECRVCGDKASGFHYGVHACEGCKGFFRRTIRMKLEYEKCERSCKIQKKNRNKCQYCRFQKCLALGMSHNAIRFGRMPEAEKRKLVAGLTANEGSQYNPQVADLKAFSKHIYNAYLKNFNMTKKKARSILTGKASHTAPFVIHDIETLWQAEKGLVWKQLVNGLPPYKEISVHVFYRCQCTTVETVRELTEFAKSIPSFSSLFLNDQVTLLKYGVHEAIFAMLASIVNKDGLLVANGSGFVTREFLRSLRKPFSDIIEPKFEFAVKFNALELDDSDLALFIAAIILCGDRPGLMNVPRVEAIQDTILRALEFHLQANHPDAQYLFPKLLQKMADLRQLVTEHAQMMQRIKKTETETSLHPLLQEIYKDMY

[3] = biological target: T3, Peroxisome proliferator-activated receptor gamma (Homo sapiens, UniProt P37231)
T3 sequence (P37231 whole entry): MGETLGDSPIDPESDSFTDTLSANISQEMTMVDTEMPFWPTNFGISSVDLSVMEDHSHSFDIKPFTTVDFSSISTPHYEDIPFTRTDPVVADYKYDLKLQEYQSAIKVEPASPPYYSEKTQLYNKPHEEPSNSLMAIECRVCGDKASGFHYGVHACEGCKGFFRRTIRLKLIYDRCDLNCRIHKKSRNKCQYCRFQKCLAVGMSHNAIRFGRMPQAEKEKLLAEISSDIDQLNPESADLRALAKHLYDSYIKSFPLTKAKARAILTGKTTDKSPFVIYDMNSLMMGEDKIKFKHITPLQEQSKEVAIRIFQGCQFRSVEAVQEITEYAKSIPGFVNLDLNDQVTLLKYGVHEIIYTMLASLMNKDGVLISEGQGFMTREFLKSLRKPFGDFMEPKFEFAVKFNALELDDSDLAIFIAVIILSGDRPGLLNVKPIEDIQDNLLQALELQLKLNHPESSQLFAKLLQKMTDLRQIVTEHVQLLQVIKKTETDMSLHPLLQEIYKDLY

[4] = biological target: T3, Peroxisome proliferator-activated receptor gamma; type: functional, cell-based, COS-1
[5] = biological target: T1, Peroxisome proliferator-activated receptor alpha; assay: Binding affinity to human PPAR alpha
[6] = biological target: T2, Peroxisome proliferator-activated receptor delta; assay: Transactivation by human PPAR delta in COS1 cells; type: functional, cell-based, COS-1
Cytochrome P450 2C9 = Cytochrome P450 2C9 (Homo sapiens, UniProt P11712)
Canis familiaris [7] = assay: Decrease in cholesterol level in Beagle dog at 50 mg/kg, po; type: functional, Canis lupus familiaris; parameters: scale not given: the % may be the effect or the level left
In short: (§1)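 Male beagle dogs (12–18 kg, n = 5) fed cholesterol-free chow ad libitum with free access to water. Compounds were suspended in 0.5% methylcellulose and gavaged daily for 14 days. Serum cholesterol is reported as a mean value, with final-day data compared against vehicle control.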

Syrian golden hamster [8] = assay: Decrease in triglyceride level in Golden Syrian hamster at 100 mg/kg, po; type: functional, Mesocricetus auratus; parameters: scale not given: the % may be the effect or the level left
In short: (§2)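 Male Golden Syrian hamsters (120–150 g, n = 10) on normal rodent chow with free access to water. Sodium salts were given by oral gavage once daily for 9 days in 0.5% methylcellulose vehicle. Serum cholesterol and triglycerides were measured and reported as % change.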

Syrian golden hamster [9] = assay: Decrease in cholesterol level in Golden Syrian hamster at 100 mg/kg, po; type: functional, Mesocricetus auratus; parameters: scale not given: the % may be the effect or the level left; in short: as §2
Canis familiaris [10] = assay: Decrease in cholesterol level in Beagle dog at 4 mg/kg, po; type: functional, Canis lupus familiaris; parameters: scale not given: the % may be the effect or the level left; in short: as §1

Cytochrome P450 2C9, sequence (P11712 whole entry): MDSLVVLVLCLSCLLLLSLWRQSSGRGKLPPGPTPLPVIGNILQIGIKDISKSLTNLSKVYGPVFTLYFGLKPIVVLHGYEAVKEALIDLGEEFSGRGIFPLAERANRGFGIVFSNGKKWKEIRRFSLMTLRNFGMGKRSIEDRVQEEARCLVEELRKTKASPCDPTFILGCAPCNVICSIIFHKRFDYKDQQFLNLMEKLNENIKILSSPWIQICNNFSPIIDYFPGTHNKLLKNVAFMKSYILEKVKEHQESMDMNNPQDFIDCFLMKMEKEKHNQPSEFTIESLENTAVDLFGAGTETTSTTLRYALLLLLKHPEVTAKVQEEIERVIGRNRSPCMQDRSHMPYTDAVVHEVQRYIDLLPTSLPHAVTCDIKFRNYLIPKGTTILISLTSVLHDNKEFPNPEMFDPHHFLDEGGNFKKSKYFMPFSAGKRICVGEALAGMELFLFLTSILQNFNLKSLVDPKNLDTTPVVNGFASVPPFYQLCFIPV

EC50 ([1]; read-out: EC50) [nM]	IC50 [5] [nM]	IC50 ([2]; read-out: IC50) [nM]	IC50 [3]	Compound	also measured
2.5	5			CCC(C)(Oc1ccc(OCCCOc2ccc(Oc3ccc(F)cc3)cc2Cl)cc1)C(=O)O (centres undefined)	IC50 [2]: Not Active; IC50 ([3]; read-out: IC50): 1240 nM; EC50 ([4]; cos-1): Not Active
3	6	1090	Not Active	CC[C@](C)(Oc1ccc(OCCCOc2ccc(Oc3ccc(F)cc3)cc2Cl)cc1)C(=O)O	EC50 ([4]; cos-1): Not Active
62				CC(C)(Oc1ccc(OCCOc2ccc(Oc3ccc(F)cc3)cc2Cl)cc1)C(=O)O	EC50 [2]: Not Active; EC50 [3]: Not Active; EC50 ([6]; cos-1): Not Active; EC50 ([4]; cos-1): Not Active; EC50 ([5]; read-out: EC50): 87 nM
54.1	42	4630		CC[C@@](C)(Cc1ccc(OCCCOc2ccccc2Cl)cc1)C(=O)O	
21				CC(C)(Oc1cccc(OCCCOc2ccc(Oc3ccc(F)cc3)cc2Cl)c1)C(=O)O	EC50 [3]: Not Active; EC50 ([5]; read-out: EC50): 36 nM
2.7	22		Not Active	CCC(CC)(Oc1ccc(OCCCOc2ccc(Oc3ccc(F)cc3)cc2Cl)cc1)C(=O)O	IC50 [2]: Not Active; EC50 ([4]; cos-1): Not Active
15	116	1350	Not Active	O=C(O)C(Cc1ccc(OCCCOc2ccc(Oc3ccc(F)cc3)cc2Cl)cc1)C1CCC1 (centres undefined)	EC50 ([4]; cos-1): Not Active
	262	1340	Not Active	O=C(O)C(Cc1ccc(OCCCOc2ccc(Oc3ccc(F)cc3)cc2Cl)cc1)c1ccccc1 (centres undefined)	
	6090		Not Active	CC[C@@](C)(Cc1ccc(OCCCOc2ccc3c(C)cc(O)nc3c2)cc1)C(=O)O	IC50 [2]: Not Active
20	30	2390		CC(C)(Oc1ccc(OCCCOc2ccc(Oc3ccc(F)cc3)cc2Cl)cc1)C(=O)O	EC50 ([6]; read-out: EC50): > 3000 nM
				CC(C)(Oc1ccccc1OCCCOc1ccc(Oc2ccc(F)cc2)cc1Cl)C(=O)O	EC50 [2]: Not Active; EC50 [3]: Not Active; EC50 [5]: Not Active
				CC(C)OC(=O)C(C)(C)Oc1ccc(C(=O)c2ccc(Cl)cc2)cc1 [FENOFIBRATE]	Activity (Canis familiaris [7]): -18%; Activity (Syrian golden hamster [8]): -30%; Activity (Syrian golden hamster [9]): -31%
	125		Not Active	CCC1(CC)C=C(C(F)(F)F)c2cc(Cl)c(OCCCOc3ccc(O[C@](C)(CC)C(=O)O)cc3)cc2O1	IC50 [2]: Not Active
	208	4070	Not Active	CC(Cc1ccc(OCCCOc2ccc(Oc3ccc(F)cc3)cc2Cl)cc1)C(=O)O (centres undefined)	
				CCC(C)(C)C(=O)O[C@H]1C[C@@H](C)C=C2C=C[C@H](C)[C@H](CC[C@@H]3C[C@@H](O)CC(=O)O3)[C@H]21 [SIMVASTATIN]	Activity (Canis familiaris [10]): -19%
454	130	1130	Not Active	CCCC(Cc1ccc(OCCCOc2ccc(Oc3ccc(F)cc3)cc2Cl)cc1)C(=O)O (centres undefined)	
	157	3270	Not Active	CC[C@@](C)(Oc1ccc(OCCCOc2ccc3c(C(F)(F)F)cc(=O)oc3c2Cl)cc1)C(=O)O	
				CCCc1cc(Oc2ccc(F)cc2)ccc1OCCCOc1ccc(C2SC(=O)NC2=O)cc1 (centres undefined)	EC50 ([1]; cos-1): Not Active; EC50 [2]: Not Active; EC50 ([6]; cos-1): Not Active; EC50 [5]: Not Active
	156	1170	Not Active	CCC(Cc1ccc(OCCCOc2ccc(Oc3ccc(F)cc3)cc2Cl)cc1)C(=O)O (centres undefined)	
	675	> 50		O=C(O)CCc1ccc(OCCCOc2ccc(Oc3ccc(F)cc3)cc2Cl)cc1	
20	101	2410	Not Active	CC[C@@](C)(Oc1ccc(OCCCOc2ccc(Oc3ccc(F)cc3)cc2Cl)cc1)C(=O)O	EC50 ([4]; read-out: EC50): > 3000 nM

Compound	EC50 ([1]; read-out: EC50) [nM]	IC50 [5] [nM]	IC50 ([2]; read-out: IC50) [nM]	IC50 [3]	also measured
CC[C@@](C)(Cc1ccc(OCCCOc2ccc(CC(F)(F)F)cc2Cl)cc1)C(=O)O	< 1	< 1	> 70000		IC50 ([3]; read-out: IC50): > 6000 nM; EC50 ([4]; cos-1): Not Active; IC50 (Cytochrome P450 2C9): < 50 nM
CCCc1cc(Oc2ccc(F)cc2)ccc1OCCCOc1ccc(OC(C)(C)C(=O)O)cc1	51				EC50 ([2]; read-out: EC50): 106 nM; EC50 ([6]; read-out: EC50): 55 nM; EC50 ([5]; read-out: EC50): 110 nM
CC[C@@](C)(Cc1ccc(OCCCOc2ccc3c(C(F)(F)F)cc(=O)oc3c2C)cc1)C(=O)O	10	49	134	Not Active	
CC(C)(Oc1ccc(OCCCCOc2ccc(Oc3ccc(F)cc3)cc2Cl)cc1)C(=O)O	35				EC50 ([2]; read-out: EC50): 545 nM; EC50 ([6]; read-out: EC50): 284 nM; EC50 ([5]; read-out: EC50): 66 nM
